APP 5'UTR act = APP 5'UTR luciferase reporter activation; AID 1276; actives 1% (n = 190,000); activation, % at 2 µM; SH-SY5Y APP 5'UTR luciferase reporter, luminescence; zero percent = DMSO vehicle wells;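 active = activation above a set limit, based on mean plus 3 SD of controls, cut at about 140% in these data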
STAT3 inh-1 = STAT3 signaling inhibition | U3A cells, IL-6 STAT3-luciferase reporter, luminescence; host cell line lacks STAT1 | inhibition, % at 5.5 µM | actives 0.89% (n = 190,000) | AID 862;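 active = inhibition above the mean inhibition across all screened compounds plus 3 SD, cut at about 44% in these data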
STAT3 activator = activators of IL-6 induced STAT3 signaling; U3A cells, IL-6 STAT3-luciferase reporter, luminescence; 100% = signal with IL-6 EC80 alone; activation (% of control), % at 5.6 µM; actives 0.91% (n = 190,000); AID 871;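 active = activation above the screen-wide mean of compound activation plus 3 SD, cut at about 130% in these data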
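Test system: human U3A cells carrying STAT3-luciferase construct; control set: IL-6-only wells as 100% reference; timing: compound pre-incubation 1 h before IL-6, then 6 h stimulation at 37 °C; also added: IL-6 stimulus at 33 ng/mL final; evaluation: % activation versus median of IL-6-stimulated wells; detection: reporter luminescence signal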
STAT1 act = activators of IFN-gamma induced STAT1 signaling; AID 932; NIH 3T3 STAT1-luciferase reporter, luminescence; 100% = IFN-gamma alone, no compound; activation (% of control), % at 5.5 µM; actives 2.6% (n = 200,000);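 active = activation above the screen-wide mean activation plus 3 SD, cut at about 130% in these data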
STAT1 inh = reduces IFN-gamma driven STAT1 reporter signal; NIH 3T3 STAT1-luciferase reporter, luminescence; inhibition, % at 5.5 µM; actives 0.35% (n = 200,000);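 active = inhibition above a set limit, the mean inhibition across all tested compounds plus 3 SD, cut at about 34% in these data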
NF-kB expr up = compounds increasing NF-kB expression in human neuronal cells; fold change at 12.5 µM; NF-kB reporter expression; active compounds read high; actives 1.6% (n = 190,000); in the data active = fold change above about 3.3
STAT3 inh-2 = STAT3 inhibition, confirmation assay; inhibition, % at 5.7 µM; U3A cells, IL-6 STAT3 luciferase reporter, luminescence; cell line lacks STAT1; actives 45% (n = 1,200); shares compounds with STAT3 inh-1;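 active = inhibition above the hit cutoff computed for the primary STAT3 screen, cut at about 44% in these data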
NFkB inh 2 = inhibits NF-kappaB, counter-screen to STAT3 inhibitors. shares compounds with STAT3 inh-1. HEK293T NF-kB luciferase reporter, TNF-alpha induced. inhibition, % at 5.7 µM. actives 36% (n = 1,200);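 active = inhibition above the mean of solvent-only control wells plus 3 SD, cutoff set per campaign, cut at about 13% in these data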
STAT1 inh 2 = STAT1 inhibition in STAT3 inhibitor counter-screen; shares compounds with STAT3 inh-1; NIH 3T3 STAT1-luciferase reporter, IFN-gamma induced, luminescence; inhibition, % at 5.7 µM; actives 27% (n = 1,200);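 active = inhibition above the mean plus 3 SD of solvent-only control wells, limit set per screening run, cut at about 16% in these data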
A number is an active result; . = inactive; / = no result shown. Sampled rows, rich in hits. Any-hit rate of the full collection: about 5.1%.

SMILES	APP 5'UTR act	STAT3 inh-1	STAT3 activator	STAT1 act	STAT1 inh	NF-kB expr up	STAT3 inh-2	NFkB inh 2	STAT1 inh 2
CC(=O)Nc1c(O)c2ccccc2[nH]c1=O	.	.	.	.	.	.	/	/	/
Cc1cc(C)nc(/N=C(\N)Nc2ccc(OCc3ccccc3)cc2)n1	.	.	.	.	.	.	/	/	/
CC(C)CNC(=O)c1cccc(NC(=O)Cc2ccc(Cl)cc2)c1	.	.	.	.	.	.	/	/	/
O=C(Cc1ccccc1)Nc1cc(C(=O)c2ccccc2)ccc1N1CCOCC1	.	.	.	.	.	.	/	/	/
Cc1ccsc1/C=C1\CCc2ccccc2C1=O	138	78	.	.	.	3.5	48	.	.
NN1C(=O)NC(c2ccccc2)(c2ccccc2)C1=O	.	.	.	.	.	.	/	/	/
O=C1C(C=Nc2ccc(F)cc2)=C(O)c2ccccc21	148	51	.	149	.	7.1	.	.	.
Cc1cc(C(=O)CSc2nnc(-c3cccs3)o2)c(C)n1-c1ccccc1	.	47	.	.	.	.	.	17	.
COc1cccc(N(C(=O)CCl)C(C(=O)NCCc2ccccc2)c2cccs2)c1 (stereo not drawn)	.	63	.	.	.	.	95	22	25
Cc1ccc(-c2cc(-c3ccccc3)no2)c(O)c1	276	49	.	.	.	3.7	.	18	.
CC(=O)N1CCc2c(sc(NC(=O)c3ccc([N+](=O)[O-])o3)c2C#N)C1	.	58	.	.	.	.	.	.	22
O=C(O)/C=C/c1cnn(-c2ccccc2)c1	.	45	.	.	.	.	.	.	.
Cc1ccc(-c2nc(NC(=O)c3nn(C)cc3[N+](=O)[O-])sc2C)cc1	.	54	.	.	36	.	.	15	.
Cc1nnc(SCC(=O)N2CCN(C(=O)c3ccco3)CC2)n1-c1ccccc1	.	.	.	.	.	.	/	/	/
CCN(CC)S(=O)(=O)c1cccc(C(=O)N/N=C/c2ccccn2)c1	.	.	.	.	.	.	/	/	/
O=C(Nc1ccc(C(=O)N2CCCC2)cc1)c1ccccc1F	.	.	.	.	.	.	/	/	/
O=C(Nc1ccc(Br)cc1)c1ccc(N2C(=O)C3CC=C(Cl)CC3C2=O)cc1 (stereo not drawn)	.	47	.	.	.	.	.	.	.
CCN1CCN(C(=O)c2cc(COc3ccc4ncccc4c3)on2)CC1	.	45	.	.	.	.	.	.	18
O=c1c2ccccc2nc(N/N=C/c2c(O)ccc3ccccc23)n1O	.	46	.	.	.	.	.	21	.
O=C(Cn1cc(C(F)(F)F)ccc1=O)N/N=C/c1ccccc1	.	.	.	.	.	.	/	/	/
Cc1cc(C(=O)COC(=O)c2ccc(N)c([N+](=O)[O-])c2)c(C)n1-c1ccc2c(c1)OCO2	.	.	.	.	.	.	/	/	/
CN(C(=O)c1ccccc1)c1nc2ccccc2s1	215	56	.	139	.	4.1	.	.	.
Cc1snc(SCC(=O)c2ccc(Cl)cc2)c1C#N	.	.	.	.	.	.	/	/	/
CCOC(=O)C1(CC2CCCCO2)CCN(C(=O)Nc2ccc(C(=O)OC)cc2)CC1 (stereo not drawn)	.	.	.	.	.	.	/	/	/
CCN(CC)S(=O)(=O)c1ccc(NC(=O)c2ccc(CN3CCOCC3)cc2)cc1	.	66	.	.	.	.	80	26	.
SMILES	APP 5'UTR act	STAT3 inh-1	STAT3 activator	STAT1 act	STAT1 inh	NF-kB expr up	STAT3 inh-2	NFkB inh 2	STAT1 inh 2
Cc1nn(C)c(C)c1CN(Cc1nc(CCC(C)C)no1)C(C)C	.	76	.	.	.	.	78	27	20
O=S(=O)(c1ccccc1)N1CCC(O)(CSc2ccc(Cl)cc2)CC1	.	76	.	.	.	.	47	17	.
Cc1ccc(S(=O)(=O)/N=C(\N)Nc2nc(C)c3cc(C)c(C)cc3n2)cc1	.	44	.	.	.	.	.	.	.
CCCCN1C(C)=CC(=C2C(=O)c3ccccc3C2=O)C=C1C	180	71	.	.	.	.	.	.	.
O=C(COc1ccc(Cl)cc1)Nc1ccc(N2CCN(C(=O)c3ccco3)CC2)cc1	.	61	.	.	.	.	.	.	.
COc1cc(/C=N/Nc2nc3ccccc3[nH]2)ccc1O	.	.	.	.	.	.	/	/	/
O=C(Nc1ccc(F)c(F)c1)c1ccc(F)c(S(=O)(=O)N2CCOCC2)c1	.	46.4	.	.	.	.	.	.	.
O=C(Nc1ccc2c(c1)C(=O)NC2=O)c1ccc2ncsc2c1	.	.	.	.	.	.	/	/	/
CCc1cccc(NC(=O)Cc2ccc(OC)c(OC)c2)c1	.	.	.	.	.	.	/	/	/
O=C(/C=C/c1ccc(F)cc1)c1ccccc1Br	.	.	.	.	.	.	/	/	/
O=C(c1ccc(Cl)cc1)N1CCCCC(Sc2nnc(-c3ccc4c(c3)OCO4)o2)C1=O (stereo not drawn)	.	98	.	.	.	.	85	70	40
Cc1ccc(-n2nnc(-c3cc4ccccc4nc3Cl)n2)cc1	.	/	/	.	.	.	/	/	/
Cc1c(C(=O)Nc2ccc3c(c2)OCCO3)sc2nc(-c3ccccc3)cn12	.	51	.	.	34	.	.	.	.
CN1CCC(OC(=O)c2cccc(Cl)c2)CC1	.	.	.	.	.	.	/	/	/
Cc1ccccc1NS(=O)(=O)c1ccc2[nH]c(=O)[nH]c2c1	.	.	.	.	.	.	/	/	/
CC(=O)n1cc(-c2ccncc2)c2ccccc21	.	.	.	.	.	.	/	/	/
CC(C)Oc1ccc(C(=O)Nc2nnc(SCC(=O)N3CCOCC3)s2)cc1	.	70	.	.	.	.	74	57	50
CC(=O)Nc1ccc(S(=O)(=O)Oc2ccc(N3C(=O)C4CCCCC4C3=O)cc2)cc1 (stereo not drawn)	.	73	.	.	.	.	61	20	19
COc1ccc(-c2nnc(SCC(=O)c3cc(C)n(Cc4cccs4)c3C)o2)cc1	.	.	.	.	.	.	/	/	/
Cc1ccc(SCC(=O)Nc2cccc(NC(=O)c3ccco3)c2)cc1	.	.	.	.	.	.	/	/	/
O=C(Nc1cccnc1)c1ccc(CN2CCc3ccccc3C2)cc1	.	47	.	.	.	.	.	.	.
CC(C)N(Cc1cnn(C)c1)Cc1nc(Cc2ccccc2Cl)no1	.	.	.	.	.	.	/	/	/
Cc1ccc(-c2cc(C(=O)N3CCCC3)no2)cc1	208	76	.	.	.	3.8	48	16	.
